Shown are actives, neighbours in structure and some others; about 3.8% of the full set was active somewhere.
NPY Y1 blocker: NPY-Y1 (human) receptor antagonism; P25929; HEK293-CNG Y1 cells, membrane potential fluorescence; NPY at EC95, then isoproterenol; inhibition, % at 3.6 µM; 200,000 tested, 1% active; AID 1040;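 active = inhibition above the campaign mean inhibition of all tested compounds plus 3 SD, cut at about 20% in these data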
Target sequence (P25929 whole entry, looked up): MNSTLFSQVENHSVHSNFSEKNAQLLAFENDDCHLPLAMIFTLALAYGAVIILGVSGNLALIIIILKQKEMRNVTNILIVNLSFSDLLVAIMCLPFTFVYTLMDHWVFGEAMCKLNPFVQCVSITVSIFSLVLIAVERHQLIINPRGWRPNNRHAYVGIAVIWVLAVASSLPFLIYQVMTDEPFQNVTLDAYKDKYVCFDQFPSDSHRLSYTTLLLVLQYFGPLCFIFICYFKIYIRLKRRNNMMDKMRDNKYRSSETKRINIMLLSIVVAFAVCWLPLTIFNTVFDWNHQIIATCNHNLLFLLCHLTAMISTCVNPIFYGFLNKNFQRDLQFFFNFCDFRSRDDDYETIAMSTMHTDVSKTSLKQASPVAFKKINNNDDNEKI
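Benchmarks – high control isoproterenol alone, low control NPY with isoproterenol · Material – HEK293 Y1/CNG channel cell line · Times – dye 3 h, compound 60 min room temperature, stimulation 45 min · Probe or stimulus – NPY (25 nM), isoproterenol (1 µM), Ro 20-1724 (25 µM) · Evaluation – % inhibition of NPY effect · Signal – fluorescence, membrane potential probe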
NPY1 pot ag: potentiates or activates human NPY-Y1 receptor | 220,000 tested, 0.37% active | activation, % at 3.6 µM | P25929 | NPY-Y1 expressing cells, potentiator/agonist activation; in the data active = activation above about 33%, passing the limit was not always enough;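 also: cells stimulated with NPY at EC10 then isoproterenol at EC100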
INS promoter inh: TRM-6 insulin promoter activity inhibition | TRM-6 cells, insulin promoter-eGFP reporter, imaging; reporter expression induced with tamoxifen | inhibition, % at 2 µM | 130,000 tested, 0.9% active;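 active = inhibition above the mean plus 3 SD, with well images judged a real hit on visual review, cut at about 60% in these data, passing the limit was not always enough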
RAM network inh: blocks the yeast RAM network. 190,000 tested, 1.8% active. S. cerevisiae dse1pr::URA3 reporter, 5-FOA growth OD615, 2 d; analog-sensitive cbk1-as2 kinase mutant strain. AID 868. inhibition, % at 50 µM;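 active = inhibition above a set limit, 3 SD over mean compound inhibition, cut at about 8.4% in these data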;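 also: inhibition rescues growth on 5-FOA so higher OD means more RAM inhibition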
NPY Y2 blocker: NPY-Y2 (human) receptor antagonism. 140,000 tested, 0.99% active. inhibition, % at 2.7 µM. P49146. AID 793. NPY-Y2 expressing cells, antagonist mode; in the data active = inhibition above about 17%
NPY2 pot ag: potentiates or activates human NPY-Y2 receptor | cells expressing NPY-Y2, potentiator/agonist read-out | 220,000 tested, 0.45% active | P49146 | AID 1359 | activation, % at 3.6 µM; in the data active = activation above about 27%;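 also: cells stimulated with NPY near EC25 plus isoproterenol at EC100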
RAM efflux-def: RAM network inhibition, efflux-deficient strain. 1,200 tested, under 10 active. max inhibition, %. S. cerevisiae efflux-deficient reporter strain, 5-FOA growth OD615, 2 days. shares compounds with RAM network inh; call rule not given here
Numbers stand for hits; . = inactive; ? = inconclusive; / = no result given.

SMILES	NPY Y1 blocker	NPY1 pot ag	INS promoter inh	RAM network inh	NPY Y2 blocker	NPY2 pot ag	RAM efflux-def
CCOc1ccc(CN(CCC#N)C(=S)NC(=O)c2ccccc2)cc1	.	.	/	.	.	.	/
CCOC(=O)C(=Cc1ccc(OCc2ccc([N+](=O)[O-])cc2)c(OC)c1)C(=O)OCC	.	.	.	16	.	.	.
CCCOc1ccc(-c2nc(OCC)c3ccccc3n2)cc1	.	.	.	13	.	.	.
O=S(=O)(c1ccccc1)N1CCN=C1SCc1ccc(Cl)c(Cl)c1	.	.	/	12	.	.	.
C/C=C/C(=O)OCC(=O)Nc1ccc(SC(F)F)cc1	.	.	/	.	/	.	/
COc1cc(NC(=O)COC(=O)Cc2ccc(-c3ccccc3)cc2)cc(OC)c1	.	.	.	17	.	.	.
Cc1cccc(CSCCNC(=O)c2ccc(N(C)S(=O)(=O)c3ccccc3)cc2)c1	.	.	.	18	.	.	.
COc1ccc(OC)c(NC(=O)COC(=O)Cc2ccc(-c3ccccc3)cc2)c1	.	.	/	14	.	.	.
COc1ccc(C(=O)/C=C/C(=O)N(CC(=O)NCCC(C)C)Cc2cccs2)c(O)c1	.	.	/	12	/	.	.
O=C(c1cccc(Cl)c1)N1CCCC(c2ccc(Cl)cc2)=N1	.	.	.	17	.	.	.
CCC(=O)Oc1ccc(C(=O)Nc2cccc(C(=O)NC(C)(C)C)c2)cc1	.	.	.	.	/	.	/
CCOC(=O)c1[nH]cnc1N=Nc1c(O)ccc2ccccc12	.	.	.	15	.	.	.
CCOC(=O)Cc1csc(NC(=S)NC(=O)c2ccccc2)n1	.	.	.	.	.	.	/
CCC(C)(C)NC(=O)COc1ccc(OCc2ccccc2)cc1	.	.	.	.	/	.	/
COc1ccc(NC2=C(Cl)C(=O)N(CCc3ccccc3)C2=O)c(OC)c1	.	.	.	16	.	.	.
COc1cc(OC)cc(-c2nnc(SCc3cccc(C(=O)O)c3)o2)c1	.	.	.	14	.	.	.
O=C(N/N=C/c1ccc2cccnc2c1)c1ccco1	.	.	/	.	/	.	/
O=C(CC12CC3CC(CC(C3)C1)C2)NC(=S)NCc1ccco1	.	.	.	15	/	.	.
O=C(COc1ccc(Oc2ccccc2)cc1)NCc1cn2ccccc2n1	.	.	.	.	/	.	/
CC(C)(C)NC(=O)C(=O)NCc1ccccn1	.	.	/	.	/	.	/
COc1ccc(/C=C/C(=O)c2ccc(NC3=NCCCS3)cc2)cc1OC	.	.	.	.	/	.	/
CCCOc1ccc(/C=C/C(=O)Nc2ccc([N+](=O)[O-])cc2)cc1	.	.	.	13	.	.	.
CN(C)S(=O)(=O)N1CCC(c2ccc(F)cc2)C(COc2ccc3c(c2)OCO3)C1 (stereo not given)	44	.	.	17	28	.	.
CCc1ccc(-c2cn(C3CCCCC3)c(=S)[nH]2)cc1	.	.	.	.	/	.	/
CCCn1c(=O)c(C(=O)Nc2ccccc2C(=O)OCC)c(O)c2ccccc21	.	.	.	16	.	.	.
SMILES	NPY Y1 blocker	NPY1 pot ag	INS promoter inh	RAM network inh	NPY Y2 blocker	NPY2 pot ag	RAM efflux-def
Cc1ccc(/C=C2/Sc3ccccc3N(CC(=O)NCCCOC(C)C)C2=O)cc1	.	.	.	13	.	.	.
COc1ccc(C)cc1N1C(=N)/C(=C2/Nc3ccccc3S2)C(c2ccccc2)C1=O (stereo not given)	.	.	.	13	.	.	.
CCOc1ccc(-n2c(=O)c3sccc3n(CC(=O)NCCc3ccc(OC)c(OC)c3)c2=O)cc1	.	.	.	.	/	.	/
CC(C)NS(=O)(=O)c1cc(C(=O)O)ccc1Cl	.	.	.	.	.	.	/
Cc1nc(C)c(C(=O)NNS(=O)(=O)c2ccc([N+](=O)[O-])cc2)s1	.	.	.	.	.	.	/
NS(=O)(=O)c1ccc2nc(NC(=O)c3ccncc3)sc2c1	.	.	/	.	/	.	/
CCN(CC)S(=O)(=O)c1cccc(-c2nnc(SC(C)C(=O)NCCC3=CCCCC3)o2)c1 (stereo not given)	.	.	.	14	.	.	.
Cn1c(=O)c(/C=C/c2ccc(F)cc2)nc2ccccc21	.	.	/	14	/	.	.
CCN1CCc2nc3ccccc3c(C(=O)Nc3ccc(C#N)cc3)c2C1	.	.	/	.	/	.	/
CC(C)(C)C(=O)NC(=S)NNC(=O)c1ccc(-c2ccccc2)cc1	.	.	?	.	/	.	/
CCCCn1cnc2c([nH]c3cc(OC)ccc32)c1=O	.	.	.	.	.	.	/
NCCc1c(-c2ccccc2)n(-c2ccccc2)c2ccccc12	.	.	/	.	/	.	/
CC(OC(=O)c1ccncc1)C(=O)NC1CCCC1 (stereo not given)	.	.	.	.	/	.	/
Cc1cccc(CSC2=NCCN2C(=O)c2ccc(S(=O)(=O)N(C)C)cc2)c1	.	.	.	.	/	.	/
N#C/C(=C\c1c[nH]c2ccccc12)C(=O)Nc1ncc(Cc2ccc(Cl)cc2Cl)s1	.	.	/	14	.	.	.
CCc1ccc(NSc2ccccc2[N+](=O)[O-])cc1	.	.	.	.	.	.	/
CC(C)c1ccc(CNC(=O)CSCC(=O)Nc2ccc3ccccc3c2)cc1	.	.	.	13	.	.	.
O=c1[nH]ncc(N/N=C\c2cccnc2)c1Cl	/	.	/	/	/	.	/
CN(C)c1nc2n(c(=O)n1)C(C#N)CS2 (stereo not given)	.	.	.	.	.	.	/
CCOc1ccc(S(=O)(=O)NC(C)(C)C)cc1-c1nc2c(C(C)(C)C)nn(C)c2c(=O)[nH]1	.	.	.	.	.	.	/
CCOc1ccc(/C=C/C(O)=C2/C(=O)N(C)C3(C)CC2c2ccccc2O3)cc1OC (stereo not given)	.	.	/	11	/	.	.
Cc1cc(SC(C)C(=O)Nc2ncc(Cl)cc2Cl)nc2ccccc12 (stereo not given)	.	.	.	12	.	.	.
Cc1ccc(OCCn2cc(/C=C(\C#N)C(=O)NCC3CCCO3)c3ccccc32)cc1 (stereo not given)	.	.	.	14	.	.	.
CCN(Cc1ccccc1)c1ccc(/C=N/NS(=O)(=O)c2cccc([N+](=O)[O-])c2)cc1	.	.	.	14	.	.	.
CCOC(=O)c1c(C)[nH]c(N=Nc2cccc(C)c2)c1C	.	.	.	12	.	.	.
CCCCNS(=O)(=O)c1ccc(NS(=O)(=O)c2c(C)cc(C)cc2C)cc1	.	.	.	12	.	.	.
Cc1ccccc1N1C(=O)CC1(C#N)c1ccc(OCc2ccccc2)cc1 (stereo not given)	.	.	.	11	.	.	.
COC(=O)c1sc(C(C)(C)C)cc1CSc1ccccc1	/	.	/	/	/	.	/
N=c1n(CCN2CCCC2)c2ccccc2n1CC(O)c1ccco1 (stereo not given)	.	.	.	.	.	.	/

Screening results from PubChem.
